ChEMBL document CHEMBL1156619, “TX-2152: a conformationally rigid and electron-rich diyne analogue of FTY720 with in vivo antiangiogenic activity” (Bioorg Med Chem, 2008)

Experiments:
Gallus gallus [1] = species: Gallus gallus; test: Antiangiogenic activity in chick embryo chorioallantoic membrane assessed as number of eggs showing 3 mm avascular zone at 1 ug; format: functional, tissue-based
Procedure, shortened: (§1)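 Fertilized chicken eggs held at 37.6 °C, humidified, for 4 days; 3 mL albumin withdrawn and air sac displaced to drop the CAM, window capped, incubation at 39.0 °C. Next day a silicon ring placed on the 2–3 mm CAM and test solution applied dropwise at room temperature. Compounds in DMSO, vehicle control 0.05% DMSO in 1% methyl cellulose/0.9% NaCl. After 1 day incubator raised to 39.5 °C and eggs incubated 1 more day. Vessels then visualized by injecting fat emulsion (1 mL) into the CAM and scored for inhibition.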

Gallus gallus [2] = species: Gallus gallus; test: Antiangiogenic activity in chick embryo chorioallantoic membrane assessed as number of eggs showing 3 mm avascular zone at 5 ug; format: functional, tissue-based; procedure, shortened: as §1
Gallus gallus [3] = species: Gallus gallus; test: Antiangiogenic activity in chick embryo chorioallantoic membrane assessed as number of eggs showing 3 mm avascular zone at 10 ug; format: functional, tissue-based; procedure, shortened: as §1
Gallus gallus [4] = species: Gallus gallus; test: Antiangiogenic activity in chick embryo chorioallantoic membrane assessed as number of eggs showing 3 mm avascular zone at 2.5 ug; format: functional, tissue-based; procedure, shortened: as §1
[5] = Hydrophobicity, Log P of the compound; format: physicochemical; settings: octanol/water
Procedure, shortened: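 Observed logP (logPow) measured by HPLC on a C18 column. Mobile phase methanol/water 3:1 (v/v) at 1.0 mL/min, UV detection at 254 nm. Test and reference compounds dissolved in mobile phase for injection.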

Gallus gallus [6] = species: Gallus gallus; test: Antiangiogenic activity in chick embryo chorioallantoic membrane assessed as number of eggs showing 3 mm avascular zone at 100 ug; format: functional, tissue-based; procedure, shortened: as §1

`CO[C@@H]1[C@H](OC(=O)NC(=O)CCl)CC[C@]2(CO2)[C@H]1[C@@]1(C)O[C@@H]1CC=C(C)C` showed an inhibition (Gallus gallus [1]) of 50%, an inhibition (Gallus gallus [2]) of 78% and an inhibition (Gallus gallus [3]) of 82%.
Work on `C#CC#Cc1ccc(CCC(N)(CO)CO)cc1` yielded an inhibition (Gallus gallus [1]) of 35%, an inhibition (Gallus gallus [4]) of 71% and an inhibition (Gallus gallus [2]) of 79%. It also gave an inhibition (Gallus gallus [3]) of 90%.
With `CC(=O)NC(CCc1ccc(C#C[Si](C)(C)C)cc1)(COC(C)=O)COC(C)=O` the logP [5] was 4.07.
`C#CC#CC#Cc1ccc(CCC(N)(CO)CO)cc1` gave an inhibition (Gallus gallus [1]) of 40%, an inhibition (Gallus gallus [4]) of 67% and an inhibition (Gallus gallus [2]) of 67%. The inhibition (Gallus gallus [3]) was 60%.
`CC(=O)NC(CCc1ccc(C#CC#CC#C[Si](C)(C)C)cc1)(COC(C)=O)COC(C)=O` gave a logP [5] of 5.9.
For `CCCCCCCCc1ccc(CCC(N)(CO)CO)cc1`, the inhibition (Gallus gallus [1]) was 40%, the inhibition (Gallus gallus [6]) was 100% and the inhibition (Gallus gallus [3]) was 77%.
With `CC(=O)NC(CCc1ccc(C#CC#C[Si](C)(C)C)cc1)(COC(C)=O)COC(C)=O` the logP [5] was 4.97.
Work on `C#Cc1ccc(CCC(N)(CO)CO)cc1` yielded an inhibition (Gallus gallus [1]) of 17%, an inhibition (Gallus gallus [2]) of 17% and an inhibition (Gallus gallus [3]) of 42%.
